What was measured:
[1] = target: T1, ATP-dependent translocase ABCB1 (Homo sapiens, UniProt P08183); test: Inhibition of ABCB1 in human Caco-2 cells assessed as ATPase activation at 100 uM after 2 hrs; format: cell-based; details: caco-2, 2 h
Outline: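 Caco-2 cells seeded at 2 × 10⁴ cells/well and held overnight at 37 °C, 5% CO2. Exposed to compound in complete medium for 2 h at 37 °C. Cells then lysed and ATP read by luciferase luminescence after 10 min dark adaptation. Tested at 100 µM; a positive response is reported as a percentage.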

D(2) dopamine receptor [2] = target: T2, D(2) dopamine receptor (Homo sapiens, UniProt P14416); test: Displacement of [3H]spiroperidol from human cloned dopaminergic D2 receptor expressed in rat C6 cells at 10 uM; format: cell-based
Outline: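 Buffer was 50 mM Tris, 10 mM MgCl2, 1 mM EDTA, pH 7.4. Incubated 60 min at 27 °C, then filtered on PEI-soaked GF/C. Nonspecific binding with 10 µM haloperidol.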

D(2) dopamine receptor [3] = target: T2, D(2) dopamine receptor; test: Displacement of [3H]spiroperidol from human cloned dopaminergic D2 receptor expressed in rat C6 cells; format: cell-based
[4] = target: T3, 5-hydroxytryptamine receptor 1A (Homo sapiens) (UniProt P08908); test: Displacement of [3H]8-OH-DPAT from human cloned 5-HT1A receptor expressed in human HeLa cells at 10 uM; format: cell-based
T3 sequence (whole entry): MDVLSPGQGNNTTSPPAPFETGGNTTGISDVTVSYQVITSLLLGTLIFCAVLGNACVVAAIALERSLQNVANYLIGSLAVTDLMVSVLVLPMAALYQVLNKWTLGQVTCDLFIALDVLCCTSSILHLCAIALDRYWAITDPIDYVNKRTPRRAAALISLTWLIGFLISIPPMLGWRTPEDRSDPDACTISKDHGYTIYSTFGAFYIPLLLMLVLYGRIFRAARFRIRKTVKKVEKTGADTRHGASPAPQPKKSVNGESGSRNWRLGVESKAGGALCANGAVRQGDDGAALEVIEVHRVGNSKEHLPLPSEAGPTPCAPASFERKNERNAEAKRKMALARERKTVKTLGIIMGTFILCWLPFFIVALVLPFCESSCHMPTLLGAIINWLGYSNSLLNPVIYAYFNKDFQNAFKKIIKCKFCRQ
Outline: (§1)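 Compounds at 0.1 nM–10 µM in 50 mM Tris-HCl pH 7.4, 5 mM MgSO4, 120 min at 37 °C. Filtered on PEI-soaked GF/C. Nonspecific binding with 10 µM 8-OH-DPAT. […] Mean of three experiments, triplicate samples.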

[5] = target: T4, 5-hydroxytryptamine receptor 1A (Homo sapiens, UniProt P08908); test: Displacement of [3H]8-OH-DPAT from human cloned 5-HT1A receptor expressed in human HeLa cells; format: cell-based; outline: as §1
T4 sequence (P08908 whole entry): T3 sequence (whole entry)

[6] = target: T1, ATP-dependent translocase ABCB1; test: Inhibition of ABCB1-mediated [3H]vinblastine transportation in human Caco-2 cells; format: cell-based
Outline: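 Caco-2 monolayers grown 21 days (TEER >800 Ω × cm²). 20 nM [3H]vinblastine added to the basolateral side with or without compound (200 nM–400 µM) for 120 min at 37 °C. Appearance on the apical side measured by scintillation counting. IC50 from nonlinear fit. Mean of three experiments, triplicate samples.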

Caco-2 = test: Ratio of apparent permeability from basolateral to apical over apical to basolateral side of human Caco-2 cells after 120 mins by UV-visible spectroscopy; details: caco-2, 2 h
ABCB1 = ABCB1 (Homo sapiens, UniProt P08183); test: Activation of ABCB1 in human Caco-2 cells assessed as ATPase activation at 100 uM after 2 hrs
[7] = target: T1, ATP-dependent translocase ABCB1; test: Inhibition of ABCB1 transfected in MDCK cells assessed as increase in calcein-AM accumulation; format: cell-based
[8] = target: T1, ATP-dependent translocase ABCB1; test: Inhibition of ABCB1
[9] = target: T5, Broad substrate specificity ATP-binding cassette transporter ABCG2 (Homo sapiens, UniProt Q9UNQ0); test: Inhibition of ABCG2
T5 sequence (Q9UNQ0 whole entry): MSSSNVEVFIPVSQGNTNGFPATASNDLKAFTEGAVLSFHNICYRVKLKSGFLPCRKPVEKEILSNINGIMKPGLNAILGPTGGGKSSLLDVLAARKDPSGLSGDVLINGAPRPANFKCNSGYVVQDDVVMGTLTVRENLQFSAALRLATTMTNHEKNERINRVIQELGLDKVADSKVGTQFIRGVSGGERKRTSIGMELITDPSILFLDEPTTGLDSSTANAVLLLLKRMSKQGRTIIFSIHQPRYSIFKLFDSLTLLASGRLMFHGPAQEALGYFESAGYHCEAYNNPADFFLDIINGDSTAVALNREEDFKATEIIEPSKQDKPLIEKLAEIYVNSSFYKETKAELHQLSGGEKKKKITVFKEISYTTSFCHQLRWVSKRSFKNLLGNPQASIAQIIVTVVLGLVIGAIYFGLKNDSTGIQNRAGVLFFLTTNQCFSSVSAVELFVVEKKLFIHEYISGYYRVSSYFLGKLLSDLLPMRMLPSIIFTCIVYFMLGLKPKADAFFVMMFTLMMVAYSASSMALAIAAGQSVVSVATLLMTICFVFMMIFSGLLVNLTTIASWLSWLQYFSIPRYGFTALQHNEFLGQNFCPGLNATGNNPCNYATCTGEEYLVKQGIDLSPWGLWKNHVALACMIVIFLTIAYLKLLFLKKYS

ABCB1, sequence (P08183 whole entry): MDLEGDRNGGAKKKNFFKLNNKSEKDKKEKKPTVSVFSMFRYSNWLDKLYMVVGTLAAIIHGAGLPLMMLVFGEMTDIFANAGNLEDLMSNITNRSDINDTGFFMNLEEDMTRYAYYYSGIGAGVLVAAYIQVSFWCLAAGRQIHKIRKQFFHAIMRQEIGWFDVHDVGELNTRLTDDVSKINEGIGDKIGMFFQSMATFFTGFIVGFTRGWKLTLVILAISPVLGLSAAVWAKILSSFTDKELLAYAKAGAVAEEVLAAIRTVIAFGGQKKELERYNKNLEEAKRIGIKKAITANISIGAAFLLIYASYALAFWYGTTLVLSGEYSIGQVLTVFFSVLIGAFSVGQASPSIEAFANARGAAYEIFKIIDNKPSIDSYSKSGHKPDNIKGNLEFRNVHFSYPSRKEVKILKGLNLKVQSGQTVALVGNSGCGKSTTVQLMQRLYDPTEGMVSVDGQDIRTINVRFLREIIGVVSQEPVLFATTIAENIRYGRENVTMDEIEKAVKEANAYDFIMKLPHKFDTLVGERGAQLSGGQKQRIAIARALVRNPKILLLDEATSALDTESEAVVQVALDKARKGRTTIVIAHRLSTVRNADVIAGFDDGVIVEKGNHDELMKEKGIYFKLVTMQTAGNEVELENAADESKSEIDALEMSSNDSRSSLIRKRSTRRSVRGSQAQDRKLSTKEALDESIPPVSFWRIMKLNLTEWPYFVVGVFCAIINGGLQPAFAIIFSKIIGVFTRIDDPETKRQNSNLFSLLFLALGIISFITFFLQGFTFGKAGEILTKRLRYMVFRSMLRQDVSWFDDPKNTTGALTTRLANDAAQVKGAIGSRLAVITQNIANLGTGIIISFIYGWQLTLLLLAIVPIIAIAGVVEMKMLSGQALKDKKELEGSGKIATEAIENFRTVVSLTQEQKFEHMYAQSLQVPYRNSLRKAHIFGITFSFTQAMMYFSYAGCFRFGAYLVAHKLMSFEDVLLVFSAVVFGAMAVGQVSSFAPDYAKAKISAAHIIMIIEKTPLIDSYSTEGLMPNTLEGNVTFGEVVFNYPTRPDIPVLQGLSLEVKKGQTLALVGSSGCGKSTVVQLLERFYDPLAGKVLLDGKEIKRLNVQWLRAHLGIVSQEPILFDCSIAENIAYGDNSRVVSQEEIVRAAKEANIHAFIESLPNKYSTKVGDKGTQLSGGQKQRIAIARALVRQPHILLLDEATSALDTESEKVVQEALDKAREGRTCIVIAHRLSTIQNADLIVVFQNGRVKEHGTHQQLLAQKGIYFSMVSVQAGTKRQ
T1 sequence (P08183 whole entry): as above
T2 sequence (P14416 whole entry): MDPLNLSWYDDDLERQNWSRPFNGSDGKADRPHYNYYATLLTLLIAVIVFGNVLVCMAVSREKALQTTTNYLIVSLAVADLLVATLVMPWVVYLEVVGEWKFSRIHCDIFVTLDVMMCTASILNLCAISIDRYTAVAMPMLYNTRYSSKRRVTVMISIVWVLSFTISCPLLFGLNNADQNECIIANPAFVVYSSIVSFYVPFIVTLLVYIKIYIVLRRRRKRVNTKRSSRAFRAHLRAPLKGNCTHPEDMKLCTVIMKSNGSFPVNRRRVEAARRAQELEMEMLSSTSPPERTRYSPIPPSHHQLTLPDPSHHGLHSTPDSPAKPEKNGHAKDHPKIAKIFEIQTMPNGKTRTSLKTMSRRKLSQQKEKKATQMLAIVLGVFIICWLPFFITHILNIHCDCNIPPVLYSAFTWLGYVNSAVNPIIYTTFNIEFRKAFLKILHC

Activity [1] | Ki (D(2) dopamine receptor [3]) [nM] | Ki [5] [nM] | IC50 [6] [nM] | Ratio (Caco-2) | IC50 [8] [nM] | IC50 [9] [nM] | SMILES | inhibition (D(2) dopamine receptor [2]) [%] | inhibition [4] [%] | activation at 2 h, 100 µM (ABCB1) [%] | IC50 [7] [nM]
Not Active |  |  |  |  |  |  | COc1cc2c(cc1OC)CN(CCc1ccc(NC(=O)c3cccc4c(=O)c5cccc(OC)c5[nH]c34)cc1)CC2 |  |  |  | 
Not Active | > 1000 | 1310 | 1800 | 5.1 |  |  | COc1cccc(CCc2ccccc2OCCCCN2CCN(c3cccc(Cl)c3)CC2)c1 | 35 |  |  | 
Not Active | > 1000 | 1310 | 12000 | 7.2 |  |  | COc1cccc(CCc2ccccc2OCCN2CCc3ccccc3C2)c1 | 35 |  |  | 
 | > 1000 | 783 | 10000 | 2.2 |  |  | COc1cccc(CCc2ccccc2OCCN2CCN(c3ccc(F)cc3)CC2)c1 | 38 |  | 10 | 
Not Active | > 1000 | 1330 |  |  |  |  | COc1cccc(CCc2ccccc2OCCCCN2CCc3ccccc3C2)c1 | 48 |  |  | 
Not Active | 20 | 331 | 1200 | 131 |  |  | COc1cccc(CCc2ccccc2OCCCN2CCN(c3ncccn3)CC2)c1 |  |  |  | 
 | 6.3 | 756 | 14000 | 8.1 |  |  | COc1cccc(CCc2ccccc2OCCCN2CCN(c3ccccc3OC)CC2)c1 |  |  | 20 | 
Not Active | 629 | 656 |  |  |  |  | COc1cccc(CCc2ccccc2OCCN2CCN(c3ncccn3)CC2)c1 |  |  |  | 
 | 655 | 800 |  |  |  |  | COc1cccc(CCc2ccccc2OCCCN2CCN(c3ccc(F)cc3)CC2)c1 |  |  | 38 | 
Not Active | 298 | 1130 | 2500 | 6.8 |  |  | COc1cccc(CCc2ccccc2OCCCN2CCN(c3cccc(Cl)c3)CC2)c1 |  |  |  | 
 |  |  |  |  | 85 | 1500 | COc1cccc(CCc2ccccc2NCc2cccc(OC)c2OC)c1 |  |  |  | 
Not Active | > 1000 | 686 | 3200 | 3.6 |  |  | COc1cccc(CCc2ccccc2OCCN2CCN(c3cccc(Cl)c3)CC2)c1 | 43 |  |  | 
 | 427 | 1240 | 25000 | 6.8 |  |  | COc1cccc(CCc2ccccc2OCCN2CCN(c3ccccc3OC)CC2)c1 |  |  | 10 | 
Not Active | > 1000 | 1410 | 40000 | 2.6 |  |  | COc1cccc(CCc2ccccc2OCCN2CCN(c3cccc(C(F)(F)F)c3)CC2)c1 | 31 |  |  | 
 |  |  |  |  |  | 120000 | COc1cccc(CCc2ccccc2OCc2cccc(OC)c2OC)c1 |  |  |  | 
 | 67 | 1090 | 5800 | 3.9 |  |  | COc1cccc(CCc2ccccc2OCCCCN2CCN(c3ccccc3OC)CC2)c1 |  |  | 54 | 
Not Active | 114 | 1120 | 500 | 6.3 |  |  | COc1cccc(CCc2ccccc2OCCCN2CCc3ccccc3C2)c1 |  |  |  | 1140
Not Active | 1410 | 2870 | 6500 | 4.4 |  |  | COc1cccc(CCc2ccccc2OCCCN2CCN(c3cccc(C(F)(F)F)c3)CC2)c1 |  |  |  | 

SMILES | Activity [1] | Ki (D(2) dopamine receptor [3]) [nM] | Ki [5] [nM] | IC50 [6] [nM] | Ratio (Caco-2) | IC50 [8] [nM] | IC50 [9] [nM] | inhibition (D(2) dopamine receptor [2]) [%] | inhibition [4] [%] | activation at 2 h, 100 µM (ABCB1) [%] | IC50 [7] [nM]
COc1cccc(CCc2ccccc2OCCCCCN2CCN(c3cccc(Cl)c3)CC2)c1 | Not Active | > 1000 | > 5000 |  |  |  |  | 25 | 14 |  | 
COc1cccc(CCc2ccccc2OCCN2CCc3cc(OC)c(OC)cc3C2)c1 |  | > 1000 | > 5000 | 750 | 6.4 |  |  | 12 | 26 | 55 | 780
COc1cccc(CCc2ccccc2OCCN2CCN(C)CC2)c1 | Not Active | 178 | > 5000 | 800 | 6.8 |  |  |  | 48 |  | 7760
COc1cccc(CCc2ccccc2OCCCN2CCN(C)CC2)c1 | Not Active | 565 | > 5000 | 2500 | 4.7 |  |  |  | 40 |  | 
COc1cccc(CCc2ccccc2OCCCCCN2CCN(c3ccc(F)cc3)CC2)c1 |  | 847 | > 5000 |  |  |  |  |  | 27 | 40 | 
COc1cccc(CCc2ccccc2OCCCCCN2CCc3ccccc3C2)c1 | Not Active | > 1000 | > 5000 | 3170 | 7.3 |  |  | 16 | 15 |  | 
COc1cccc(CCc2ccccc2OCCCN2CCc3cc(OC)c(OC)cc3C2)c1 | Not Active | > 1000 | > 5000 | 140 | 4.3 |  |  | 35 | 36 |  | 90
COc1cccc(CCc2ccccc2OCCCCCN2CCc3cc(OC)c(OC)cc3C2)c1 |  | > 1000 | > 5000 | 350 | 4.9 |  |  | 18 | 22 | 20 | 110
COc1cccc(CCc2ccccc2OCCCCN2CCc3cc(OC)c(OC)cc3C2)c1 | Not Active | > 1000 | > 5000 | 190 | 5.8 |  |  | 40 | 18 |  | 160
COc1cccc(CCc2ccccc2OCCCCCN2CCN(c3ncccn3)CC2)c1 | Not Active | > 1000 | > 5000 | 1720 | 7.1 |  |  | 24 | 38 |  | 
COc1cccc(CCc2ccccc2OCCCCN2CCN(c3ccc(F)cc3)CC2)c1 |  | 1320 | > 5000 |  |  |  |  |  | 47 | 25 | 
COc1cccc(CCc2ccccc2OCCCCN2CCN(C)CC2)c1 | Not Active | > 1000 | > 5000 | 150 | 6.3 |  |  | 14 | 38 |  | 4780
COc1cccc(CCc2ccccc2OCCCCCN2CCN(C)CC2)c1 | Not Active | > 1000 | > 5000 | 6820 | 2.5 |  |  | 26 | 24 |  | 
COc1cccc(CCc2ccccc2OCCCCCN2CCN(c3ccccc3OC)CC2)c1 |  | > 1000 | > 5000 | 1270 | 5.2 |  |  | 35 | 14 | 15 | 
